Laboratory results reported in ChEMBL document CHEMBL3763095, “Naphtho[1',2':4,5]imidazo[1,2-a]pyridine-5,6-diones: Synthesis, enzymatic reduction and cytotoxic activity” (Bioorg Med Chem Lett, 2016).

Assays:
Design in all cases: species or system Homo sapiens
[1] = substrate: COc1ccc2nc3c(n2c1)C(=O)C(=O)c1ccccc1-3; assay: (§1) Activity of NADPH:cytochrome P-450R (unknown origin) assessed as NADPH oxidation by spectrophotometric analysis
How it was run: (§2)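 Initial rates of enzymatic reduction measured at varied compound concentrations with NADPH fixed at 150 µM. Reactivity expressed as apparent second-order k_cat/K_m, taken as the efficiency of reduction by the reduced free enzyme (ping-pong scheme).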

[2] = substrate: O=C1C(=O)c2c(nc3ccccn23)-c2ccccc21; assay: as §1; how it was run: as §2
[3] = substrate: Cc1cccn2c3c(nc12)-c1ccccc1C(=O)C3=O; assay: as §1; how it was run: as §2
[4] = substrate: O=C1C(=O)c2c(nc3ccc(F)cn23)-c2ccccc21; assay: as §1; how it was run: as §2
[5] = substrate: O=C1C(=O)c2c(nc3ccc([N+](=O)[O-])cn23)-c2ccccc21; assay: as §1; how it was run: as §2
[6] = substrate: O=C1C(=O)c2c(nc3ccc4ccccc4n23)-c2ccccc21; assay: as §1; how it was run: as §2
[7] = substrate: O=C1C(=O)c2c(nc3ccccn23)-c2ccc([N+](=O)[O-])cc21; assay: as §1; how it was run: as §2
[8] = substrate: Cc1ccn2c3c(nc2c1)-c1ccccc1C(=O)C3=O; assay: as §1; how it was run: as §2
[9] = substrate: Cc1ccc2nc3c(n2c1)C(=O)C(=O)c1ccccc1-3; assay: as §1; how it was run: as §2
[10] = substrate: O=C1C(=O)c2c(nc3ccc(C(F)(F)F)cn23)-c2ccccc21; assay: as §1; how it was run: as §2
[11] = substrate: O=C1C(=O)c2c(nc3ncccn23)-c2ccccc21; assay: as §1; how it was run: as §2
[12] = substrate: O=C1C(=O)c2c(nc3ccc(Cl)cn23)-c2ccccc21; assay: as §1; how it was run: as §2
[13] = substrate: O=C1C(=O)c2c(nc3ccc(Br)cn23)-c2ccccc21; assay: as §1; how it was run: as §2

B1: NADPH--cytochrome P450 reductase (Homo sapiens) (protein)
chain: MGDSHVDTSSTVSEAVAEEVSLFSMTDMILFSLIVGLLTYWFLFRKKKEEVPEFTKIQTLTSSVRESSFVEKMKKTGRNIIVFYGSQTGTAEEFANRLSKDAHRYGMRGMSADPEEYDLADLSSLPEIDNALVVFCMATYGEGDPTDNAQDFYDWLQETDVDLSGVKFAVFGLGNKTYEHFNAMGKYVDKRLEQLGAQRIFELGLGDDDGNLEEDFITWREQFWPAVCEHFGVEATGEESSIRQYELVVHTDIDAAKVYMGEMGRLKSYENQKPPFDAKNPFLAAVTTNRKLNQGTERHLMHLELDISDSKIRYESGDHVAVYPANDSALVNQLGKILGADLDVVMSLNNLDEESNKKHPFPCPTSYRTALTYYLDITNPPRTNVLYELAQYASEPSEQELLRKMASSSGEGKELYLSWVVEARRHILAILQDCPSLRPPIDHLCELLPRLQARYYSIASSSKVHPNSVHICAVVVEYETKAGRINKGVATNWLRAKEPAGENGGRALVPMFVRKSQFRLPFKATTPVIMVGPGTGVAPFIGFIQERAWLRQQGKEVGETLLYYGCRRSDEDYLYREELAQFHRDGALTQLNVAFSREQSHKVYVQHLLKQDREHLWKLIEGGAHIYVCGDARNMARDVQNTFYDIVAELGAMEHAQAVDYIKKLMTKGRYSLDVWS
Q: B1 was tested. Which kcat/Km [1] did it give?
A: Its kcat/Km is 2.9e+07 M⁻¹ s⁻¹.

Q: What about the kcat/Km [2] of the same protein?
A: The kcat/Km was 3.1e+07 M⁻¹ s⁻¹.

Q: What about the kcat/Km [3] of the same protein?
A: Its kcat/Km is 1.3e+07 M⁻¹ s⁻¹.

Q: What about the kcat/Km [4] of the same protein?
A: The kcat/Km was 2.4e+07 M⁻¹ s⁻¹.

Q: What about the kcat/Km [5] of the same protein?
A: The kcat/Km was 5.9e+07 M⁻¹ s⁻¹.

Q: And the kcat/Km [6]?
A: Its kcat/Km is 5.6e+06 M⁻¹ s⁻¹.

Q: And the kcat/Km [7]?
A: Its kcat/Km is 7.2e+07 M⁻¹ s⁻¹.

Q: What about the kcat/Km [8] of the same protein?
A: Its kcat/Km is 1.4e+07 M⁻¹ s⁻¹.

Q: What about the kcat/Km [9] of the same protein?
A: Its kcat/Km is 8.9e+06 M⁻¹ s⁻¹.

Q: What about the kcat/Km [10] of the same protein?
A: Its kcat/Km is 3.5e+07 M⁻¹ s⁻¹.

Q: What about the kcat/Km [11] of the same protein?
A: The kcat/Km was 3.4e+07 M⁻¹ s⁻¹.

Q: And the kcat/Km [12]?
A: The kcat/Km was 5.4e+07 M⁻¹ s⁻¹.

Q: What about the kcat/Km [13] of the same protein?
A: Its kcat/Km is 3.7e+07 M⁻¹ s⁻¹.
